High-throughput results: PubChem, Johns Hopkins Ion Channel Center
Kir21 inh = inhibitors of mouse Kir2.1 inward-rectifier potassium channel | AID 1672, 2009 | Inward rectifier potassium channel 2 (Mus musculus), P35561 | HEK293-Kir2.1, FluxOR thallium flux fluorescence; hits give low values | B-score at 10 µM | hit rate 0.85% among 310,000;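 active means fluorescence ratio B-score at or below minus 3 SD of library scores, with starting-brightness B-score within 2 SD, cut at about -4.2 in these data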;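 further: channel flux triggered by added potassium and thallium sulfate stimulus; B-score of peak minus minimum fluorescence over baseline after thallium stimulus; more negative B-score means stronger Kir2.1 block with less thallium influx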
Target sequence (P35561 whole entry, looked up): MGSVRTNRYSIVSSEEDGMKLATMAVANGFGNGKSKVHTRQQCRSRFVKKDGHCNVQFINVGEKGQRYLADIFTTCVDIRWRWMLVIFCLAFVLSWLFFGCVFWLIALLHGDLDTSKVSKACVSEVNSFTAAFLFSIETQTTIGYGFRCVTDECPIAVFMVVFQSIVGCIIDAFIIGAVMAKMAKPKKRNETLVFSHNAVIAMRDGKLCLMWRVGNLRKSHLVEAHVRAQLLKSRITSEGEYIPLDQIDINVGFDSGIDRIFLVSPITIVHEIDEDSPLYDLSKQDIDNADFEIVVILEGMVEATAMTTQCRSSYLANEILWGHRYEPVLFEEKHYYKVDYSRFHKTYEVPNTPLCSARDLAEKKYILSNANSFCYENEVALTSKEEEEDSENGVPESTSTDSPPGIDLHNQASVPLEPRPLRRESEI
KCNQ1 act = potentiators or activators of KCNQ1 channel, primary screen, cell-based, thallium flux, high-throughput | hit rate 0.35% among 310,000 | Potassium voltage-gated channel subfamily KQT member 1 (Homo sapiens), P51787 | CHO-K1 KCNQ1, thallium flux FluxOR fluorescence; hits give high values | B-score at 10 µM;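 active means fluorescence ratio B-score, a plate-corrected score, at least three library SD, with initial intensity B-score within 5 SD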
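System: CHO-K1 cells stably expressing KCNQ1 / Medium: assay buffer for compound exposure, DMSO matched across wells / Reagent: thallium- and potassium-containing depolarizing buffer / Compound: one concentration, matched DMSO / Incubation: 20 min compound pretreatment at room temperature / Measured by: kinetic FluxOR fluorescence, 10 s baseline plus 110 s post-stimulus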
hERG protect = hERG rescue from dofetilide block, primary screen, cell-based, CHO-hERG, FluxOR thallium flux, dofetilide IC70 | Voltage-gated inwardly rectifying potassium channel KCNH2 (Homo sapiens), Q12809 | dofetilide IC70 present | activation (rescue from dofetilide block), less the hit threshold, % at 10 µM | hit rate 0.51% among 310,000;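 active means activation above the mean of controls blocked by dofetilide plus 5 SD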;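 further: thallium influx through hERG after potassium depolarization seen as dye fluorescence rise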
KCNK3 inh = human KCNK3 channel inhibitors, primary screen, CHO cells, FluxOR thallium flux, B-score; B-score at 10 µM; hit rate 0.84% among 340,000; FluxOR fluorescence; hits give low values;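 active means B-score under library mean minus 4 SD, starting fluorescence ratio at most library mean plus 5 SD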;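 further: more negative B-score means stronger inhibition of thallium flux through KCNK3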
KCNQ1 block = inhibitors of human KCNQ1 channel, primary screen, cell-based, thallium flux, high-throughput. B-score at 10 µM. CHO-K1 KCNQ1, FluxOR thallium flux fluorescence; hits give high values. AID 2642, 2010. hit rate 1.3% among 310,000;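 active means compounds whose thallium flux B-score, printed positive for inhibition, exceeds three library SD while starting fluorescence stays within three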;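 further: channel opened by potassium depolarization with thallium stimulus after 20 min compound exposure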
KCNK9 block = KCNK9 potassium channel inhibitors, primary screen, HEK293 cells, thallium flux; Potassium channel subfamily K member 9 (Homo sapiens), Q9NPC2; AID 488922, 2010; B-score at 10 µM; FluxOR thallium flux fluorescence; hits give low values; hit rate 1.2% among 310,000;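 active means ratio B-score over 3 SD below the library mean, with starting fluorescence within 5 SD of its mean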;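 further: negative B-score means less thallium flux so channel inhibition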
KCNK9 block conf = KCNK9 potassium channel inhibitors, confirmation, HEK293 cells, thallium flux, duplicate; AID 492992, 2010; shares compounds with KCNK9 block; FluxOR thallium flux fluorescence; hit rate 43% among 4,900; inhibition, % at 10 µM;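 active means thallium signal inhibited by more than 5 SD of the compound-free buffer control wells, on both duplicate plates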;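 further: 0% = assay buffer control wells without compound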
Kir21 sel = mouse Kir2.1 channel inhibition, confirmation, selectivity assay for KCNK9 modulator project, cell-based, HEK293, thallium flux; shares compounds with KCNK9 block; hit rate 4% among 4,900; inhibition, % at 10 µM; Kir2.1 cells, FluxOR thallium flux fluorescence;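 active means thallium signal drop more than 5 SD beyond the mean of the no-compound control wells, seen in both duplicate plates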;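 further: signal is fluorescence rise after thallium addition divided by baseline fluorescence; plate controls were assay buffer only for no effect and full block by chlorpromazine control for full effect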
KCNK9 uninduced = thallium flux in non-induced HEK293 cells, confirmation, counter-screen for KCNK9 inhibitor project, cell-based, second counter screen, non-induced KCNK9-HEK293; inhibition, % at 10 µM; hit rate 40% among 4,900; shares compounds with KCNK9 block; FluxOR thallium flux; AID 492997, 2010;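 active means thallium signal drop beyond 5 SD of the untreated control mean, on both duplicate plates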;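 further: plate controls were buffer only IC0 wells for no effect and SID17386958 at its maximal inhibitory level for full effect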
* hit, by the source's call; i = inactive; . = no result given. Most compounds without a hit are left out; they make up all but 3.7% or so of the library.

SMILES	Kir21 inh	KCNQ1 act	hERG protect	KCNK3 inh	KCNQ1 block	KCNK9 block	KCNK9 block conf	Kir21 sel	KCNK9 uninduced
CCOc1ccccc1NC(=O)c1cccc(NC(=O)C2CCCC2)c1	0.62	i	-16.8	i	i	-12.6*	58.0%*	i	i
O=C1CCC(=O)c2ccc3c4c(ccc1c24)CC3	.	.	.	i	.	.	.	.	.
CC(=O)c1c(C)[nH]c(C(=O)OCC(=O)N2CCc3ccccc3C2)c1C	.	.	.	i	.	.	.	.	.
Cc1ccc(C(=O)NCCC(=O)N2CCC3(CC2)NCCc2[nH]cnc23)cc1C	-1.66	i	-6.1	i	i	i	.	.	.
Fc1cccc(Cl)c1CSc1ccc(-c2cccnc2)nn1	-0.28	i	-8.3	i	i	-10.7*	33.0%*	i	i
CC(Sc1ccc(Cl)cc1)C(=O)Nc1ccccc1-c1ccccc1 (stereo not drawn)	-2.26	i	-11.1	i	i	i	.	.	.
O=C1CCC[C@@H]2Cc3nc4ccc(Cl)cc4cc3[C@@H]3CCN1[C@H]23	.	.	.	i	.	.	.	.	.
CC(C)(C)NC(=O)c1cccc2c1OC(C)(C)C2	-0.18	i	-9.2	i	i	i	.	.	.
CN(C)CC/C=C1/c2ccccc2Sc2ccc(Cl)cc21	-4.28*	i	-11.7	i	i	i	i	i	i
Cc1ccc(C)c(OCC(=O)OCC(=O)Nc2c(C)nn(-c3ccccc3)c2C)c1	1.95	i	-9.9	i	i	i	.	.	.
COC(=O)COc1ccc2c(c1)O/C(=C\c1ccco1)C2=O	-0.87	i	-6.8	i	i	i	.	.	.
CCC(SC1=NCCS1)C(=O)Nc1nnc(-c2ccccc2OC)s1 (stereo not drawn)	-0.7	i	-6.7	i	i	-10.2*	30.0%*	i	33.5%*
Cc1ccc(O)c(C2=Nc3ccccc3C2(C)C)c1	-0.15	i	-5.4	i	i	i	.	.	.
CC(=O)Nc1cc(-c2nn3c(C)nnc3s2)ccc1C	-0.23	i	-9.3	i	i	i	.	.	.
CN(CC(O)COc1ccccc1F)C1CCCCC1 (stereo not drawn)	1.18	i	-2.0	i	i	i	.	.	.
Cc1cc(C(=O)NNC(=O)c2ccc(C(F)(F)F)cc2)no1	-0.28	i	-4.1	i	i	i	.	.	.
O=[N+]([O-])c1ccc(O)c2ncccc12	-0.09	i	2.0	i	i	i	.	.	.
COC(=O)C1=C(Nc2ccccc2NC(=O)c2ccccc2C(=O)O)CSC1	-1.19	i	-5.3	i	i	i	.	.	.
CCOC(=O)/C(=C/c1c2ccccc2cc2ccccc12)NC(=O)c1ccccc1	-0.03	i	-7.3	-10.6*	i	-15.6*	57.5%*	i	39.0%*
CC(NC(=O)CN1C(=O)NC2(CCCCCC2)C1=O)c1ccccc1 (stereo not drawn)	.	.	.	i	.	.	.	.	.
COC(=O)c1c(C)oc(C)c1S(=O)(=O)NCc1ccc(OC)cc1	-2.37	i	-2.6	i	i	i	.	.	.
COc1ccc2cc(C3=CCCCC3)ncc2c1	.	.	.	i	.	.	.	.	.
CO/N=C(\c1nonc1N)N1CCN(c2ccc(Cl)cc2[N+](=O)[O-])CC1	1.44	i	-14.3	i	i	-8.27*	31.5%*	i	39.0%*
CCC(C)(C)n1nnnc1C(c1ccc2ncccc2c1)N1CCN(c2nc3ccccc3s2)CC1 (stereo not drawn)	0.04	i	-7.0	i	i	-14.9*	47.0%*	i	45.0%*
CCOc1cc(C(=O)N2CCN(C/C=C/c3ccccc3)CC2)cc(OCC)c1OCC	-1.48	i	-4.0	i	i	i	i	i	i
SMILES	Kir21 inh	KCNQ1 act	hERG protect	KCNK3 inh	KCNQ1 block	KCNK9 block	KCNK9 block conf	Kir21 sel	KCNK9 uninduced
CC(C)NC(=O)CSc1nc(N)c(-c2ccccc2)c(=O)[nH]1	0.03	i	1.9	i	i	i	.	.	.
COc1ccc(C)cc1NC(=O)CN(C)C1CCCCC1	0.32	i	-1.6	i	i	i	.	.	.
Cc1ccc(C)c(C(C)NC(=S)NCc2ccc(F)cc2)c1 (stereo not drawn)	-0.35	i	-9.6	i	i	i	.	.	.
CCCCn1c(=O)[nH]c(=O)c2c1nc(-c1ccccc1OC(F)F)n2C	-0.7	i	-15.7	i	i	i	.	.	.
N#Cc1nc(COc2ccc(F)cc2)oc1N1CCCCC1	-0.32	i	-13.6	i	i	i	i	i	i
Cc1ccc(-c2nc3c(c(=O)c4ccccc4n3C)c(=O)n2-c2ccc(F)cc2)cc1	0.01	i	-7.7	i	i	i	.	.	.
O=C(COC(=O)CNC(=O)c1ccccc1Cl)Nc1cc(C(F)(F)F)ccc1Cl	.	.	.	i	.	.	.	.	.
CCOC(=O)CSc1nc(C)nc2c1sc1nc(C)c(C(C)=O)c(-c3ccc(OC)cc3)c12	0	i	-4.7	i	i	-11.3*	48.5%*	i	46.5%*
Fc1ccc(/C=C/c2nnc(-c3cccs3)o2)cc1	-0.03	i	-3.5	i	i	-8.68*	33.0%*	i	i
CC(=O)N1CCN(C(=O)c2ccc(S(=O)(=O)Nc3ccccc3F)cc2)CC1	.	.	.	i	.	.	.	.	.
CCOc1ccccc1N1CCN(C(=S)NC(=O)C23CC4CC(CC(C4)C2)C3)CC1	-0.45	i	-6.2	i	i	i	.	.	.
Oc1c(Br)cc(Br)cc1/C=N/c1nccs1	.	.	.	i	.	.	.	.	.
CC(=O)Nc1ccc(C(=O)COC(=O)C2CC2)c(F)c1	.	.	.	i	.	.	.	.	.
